From ChEMBL document CHEMBL4689842, “EUbOPEN Chemogenomics Library wave 1” (2021)

System: U2OS
Assay: Multiplex assay against U2OS
Format: toxicity, cell-based
Conditions: human
Method in brief: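 On a CQ1 microscope at 37°C and 5% CO2, live cells were imaged after compound addition. They had been stained at seeding with Hoechst33342, BioTracker Green Microtubule Cytoskeleton Dye, MitoTracker Red and Annexin V Alexa Fluor 680. CellPathfinder machine-learning gating assigned cells to Hoechst high-intensity objects or normal cells, normal cells to healthy, pyknosed or fragmented nuclei, and pyknosed cells to mitotic or apoptotic. Tubulin, mitochondrial-mass and membrane-permeability phenotypes are per cents of healthy-nucleus cells.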

[1] = 12 h, 1 µM, compound concentration 1 uM, replicate 1
[2] = 12 h, 1 µM, compound concentration 1 uM, replicate 2
[3] = 12 h, 10 µM, compound concentration 10 uM, replicate 1
[4] = 12 h, 10 µM, compound concentration 10 uM, replicate 2
[5] = 24 h, 1 µM, compound concentration 1 uM, replicate 1
[6] = 24 h, 1 µM, compound concentration 1 uM, replicate 2
[7] = 24 h, 10 µM, compound concentration 10 uM, replicate 1
[8] = 24 h, 10 µM, compound concentration 10 uM, replicate 2
[9] = 48 h, 1 µM, compound concentration 1 uM, replicate 1
[10] = 48 h, 1 µM, compound concentration 1 uM, replicate 2
[11] = 48 h, 10 µM, compound concentration 10 uM, replicate 1
[12] = 48 h, 10 µM, compound concentration 10 uM, replicate 2

C=CC(=O)Nc1cccc(C(=O)Nc2ccc(Nc3cc(-c4[nH]c(SC)nc4C)ccn3)cc2)c1
Population Apoptotic (%) [1]: 52% | Population Fragmented Nuclei (%) [1]: 9% | Population Healthy Nuclei (%) [1]: 78% | Population Hoechst High Intensity Objects (%) [1]: 8% | Population Membrane Permeable-Phenotype (%) [1]: 4% | Population Mitochondria Different-Phenotype (%) [1]: 8% | Population Mitotic Cells (%) [1]: 47% | Population Normal (%) [1]: 91% | Population Pyknosed Nuclei (%) [1]: 12% | Population Tubulin-Different-Phenotype (%) [1]: 11% | Total Cell Count [1]: 259 | Population Apoptotic (%) [2]: 0% | Population Fragmented Nuclei (%) [2]: 2% | Population Healthy Nuclei (%) [2]: 94% | Population Hoechst High Intensity Objects (%) [2]: 14% | Population Membrane Permeable-Phenotype (%) [2]: 0% | Population Mitochondria Different-Phenotype (%) [2]: 7% | Population Mitotic Cells (%) [2]: 100% | Population Normal (%) [2]: 85% | Population Pyknosed Nuclei (%) [2]: 2% | Population Tubulin-Different-Phenotype (%) [2]: 23% | Total Cell Count [2]: 112 | Population Fragmented Nuclei (%) [3]: 7% | Population Healthy Nuclei (%) [3]: 77% | Population Hoechst High Intensity Objects (%) [3]: 6% | Population Membrane Permeable-Phenotype (%) [3]: 3% | Population Mitochondria Different-Phenotype (%) [3]: 8% | Population Mitotic Cells (%) [3]: 59% | Population Normal (%) [3]: 93% | Population Pyknosed Nuclei (%) [3]: 14% | Population Tubulin-Different-Phenotype (%) [3]: 9% | Total Cell Count [3]: 171 | Population Apoptotic (%) [4]: 40% | Population Fragmented Nuclei (%) [4]: 6% | Population Healthy Nuclei (%) [4]: 83% | Population Hoechst High Intensity Objects (%) [4]: 18% | Population Membrane Permeable-Phenotype (%) [4]: 7% | Population Mitochondria Different-Phenotype (%) [4]: 12% | Population Mitotic Cells (%) [4]: 60% | Population Normal (%) [4]: 81% | Population Pyknosed Nuclei (%) [4]: 10% | Population Tubulin-Different-Phenotype (%) [4]: 12% | Total Cell Count [4]: 78 | Population Apoptotic (%) [5]: 40% | Population Fragmented Nuclei (%) [5]: 13% | Population Healthy Nuclei (%) [5]: 76% | Population Hoechst High Intensity Objects (%) [5]: 4% | Population Membrane Permeable-Phenotype (%) [5]: 5% | Population Mitochondria Different-Phenotype (%) [5]: 5% | Population Mitotic Cells (%) [5]: 60% | Population Normal (%) [5]: 95% | Population Pyknosed Nuclei (%) [5]: 10% | Population Tubulin-Different-Phenotype (%) [5]: 18% | Total Cell Count [5]: 278 | Population Apoptotic (%) [6]: 37% | Population Fragmented Nuclei (%) [6]: 3% | Population Healthy Nuclei (%) [6]: 87% | Population Membrane Permeable-Phenotype (%) [6]: 2% | Population Mitochondria Different-Phenotype (%) [6]: 10% | Population Mitotic Cells (%) [6]: 62% | Population Pyknosed Nuclei (%) [6]: 8% | Population Tubulin-Different-Phenotype (%) [6]: 25% | Total Cell Count [6]: 122 | Population Apoptotic (%) [7]: 52% | Population Fragmented Nuclei (%) [7]: 7% | Population Healthy Nuclei (%) [7]: 83% | Population Hoechst High Intensity Objects (%) [7]: 5% | Population Membrane Permeable-Phenotype (%) [7]: 5% | Population Mitochondria Different-Phenotype (%) [7]: 6% | Population Mitotic Cells (%) [7]: 47% | Population Normal (%) [7]: 94% | Population Pyknosed Nuclei (%) [7]: 8% | Population Tubulin-Different-Phenotype (%) [7]: 6% | Total Cell Count [7]: 208 | Population Apoptotic (%) [8]: 40% | Population Fragmented Nuclei (%) [8]: 5% | Population Healthy Nuclei (%) [8]: 85% | Population Hoechst High Intensity Objects (%) [8]: 11% | Population Membrane Permeable-Phenotype (%) [8]: 8% | Population Mitochondria Different-Phenotype (%) [8]: 14% | Population Mitotic Cells (%) [8]: 60% | Population Normal (%) [8]: 88% | Population Pyknosed Nuclei (%) [8]: 9% | Population Tubulin-Different-Phenotype (%) [8]: 12% | Total Cell Count [8]: 95 | Population Apoptotic (%) [9]: 37% | Population Fragmented Nuclei (%) [9]: 5% | Population Healthy Nuclei (%) [9]: 86% | Population Hoechst High Intensity Objects (%) [9]: 3% | Population Membrane Permeable-Phenotype (%) [9]: 4% | Population Mitochondria Different-Phenotype (%) [9]: 10% | Population Mitotic Cells (%) [9]: 62% | Population Normal (%) [9]: 96% | Population Pyknosed Nuclei (%) [9]: 7% | Population Tubulin-Different-Phenotype (%) [9]: 17% | Total Cell Count [9]: 291 | Population Apoptotic (%) [10]: 18% | Population Fragmented Nuclei (%) [10]: 6% | Population Healthy Nuclei (%) [10]: 85% | Population Hoechst High Intensity Objects (%) [10]: 4% | Population Membrane Permeable-Phenotype (%) [10]: 6% | Population Mitochondria Different-Phenotype (%) [10]: 13% | Population Mitotic Cells (%) [10]: 81% | Population Normal (%) [10]: 95% | Population Pyknosed Nuclei (%) [10]: 8% | Population Tubulin-Different-Phenotype (%) [10]: 28% | Total Cell Count [10]: 117 | Population Apoptotic (%) [11]: 31% | Population Fragmented Nuclei (%) [11]: 7% | Population Healthy Nuclei (%) [11]: 84% | Population Hoechst High Intensity Objects (%) [11]: 3% | Population Membrane Permeable-Phenotype (%) [11]: 2% | Population Mitochondria Different-Phenotype (%) [11]: 9% | Population Mitotic Cells (%) [11]: 68% | Population Normal (%) [11]: 96% | Population Pyknosed Nuclei (%) [11]: 8% | Total Cell Count [11]: 316 | Population Apoptotic (%) [12]: 11% | Population Fragmented Nuclei (%) [12]: 9% | Population Healthy Nuclei (%) [12]: 80% | Population Hoechst High Intensity Objects (%) [12]: 9% | Population Membrane Permeable-Phenotype (%) [12]: 4% | Population Mitochondria Different-Phenotype (%) [12]: 17% | Population Mitotic Cells (%) [12]: 88% | Population Normal (%) [12]: 90% | Population Pyknosed Nuclei (%) [12]: 10% | Population Tubulin-Different-Phenotype (%) [12]: 10% | Total Cell Count [12]: 133
